Results from ChEMBL document CHEMBL1157540, “2-Arylthiomorpholine derivatives as potent and selective monoamine oxidase B inhibitors” (Bioorg Med Chem, 2010).

Tests used:
Homo sapiens = species on record: Homo sapiens; assay: Selectivity ratio of Ki for human MAOA to Ki for human MAOB
Rattus norvegicus = species on record: Rattus norvegicus; assay: Selectivity ratio of Ki for rat MAOA to Ki for rat MAOB
Method in brief: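 Ki(rMAO-A)/Ki(rMAO-B), each from rat brain mitochondrial IC50 by Cheng–Prusoff (5-HT for MAO-A, Km 100 μM; DMAPEA for MAO-B, Km 5 μM; HPLC-electrochemical detection).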

[1] = molecular target: T1, Amine oxidase [flavin-containing] A (Rattus norvegicus, UniProt P21396); assay: Inhibition of MAOA in rat brain mitochondrial suspension; assay type: tissue-based
T1 sequence (P21396 whole entry): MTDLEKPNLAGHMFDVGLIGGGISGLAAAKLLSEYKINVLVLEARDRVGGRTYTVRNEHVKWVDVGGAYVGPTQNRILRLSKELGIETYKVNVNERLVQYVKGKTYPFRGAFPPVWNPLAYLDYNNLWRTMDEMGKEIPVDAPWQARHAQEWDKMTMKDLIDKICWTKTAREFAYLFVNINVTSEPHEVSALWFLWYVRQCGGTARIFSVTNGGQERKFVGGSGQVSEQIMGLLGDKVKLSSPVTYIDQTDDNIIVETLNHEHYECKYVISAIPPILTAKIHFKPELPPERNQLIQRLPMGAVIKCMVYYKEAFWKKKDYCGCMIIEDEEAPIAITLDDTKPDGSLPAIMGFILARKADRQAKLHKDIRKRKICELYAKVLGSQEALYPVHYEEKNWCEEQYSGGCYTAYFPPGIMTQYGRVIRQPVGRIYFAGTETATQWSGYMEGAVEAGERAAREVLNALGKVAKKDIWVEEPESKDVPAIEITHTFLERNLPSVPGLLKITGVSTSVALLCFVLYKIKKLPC
Method in brief: (§1)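 Rat brain mitochondria; MAO-A substrate 5-HT, MAO-B substrate DMAPEA; metabolites measured by HPLC with electrochemical detection. Percent inhibition relative to enzyme treated alike without inhibitor; IC50 from inhibition vs –log concentration (mean ± SD, at least two independent experiments, each in triplicate). Ki by Cheng–Prusoff with Km 100 μM (5-HT, MAO-A) and 5 μM (DMAPEA, MAO-B).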

[2] = molecular target: T2, Amine oxidase [flavin-containing] B (Rattus norvegicus, UniProt P19643); assay: Inhibition of MAOB in rat brain mitochondrial suspension; assay type: tissue-based; method in brief: as §1
T2 sequence (P19643 whole entry): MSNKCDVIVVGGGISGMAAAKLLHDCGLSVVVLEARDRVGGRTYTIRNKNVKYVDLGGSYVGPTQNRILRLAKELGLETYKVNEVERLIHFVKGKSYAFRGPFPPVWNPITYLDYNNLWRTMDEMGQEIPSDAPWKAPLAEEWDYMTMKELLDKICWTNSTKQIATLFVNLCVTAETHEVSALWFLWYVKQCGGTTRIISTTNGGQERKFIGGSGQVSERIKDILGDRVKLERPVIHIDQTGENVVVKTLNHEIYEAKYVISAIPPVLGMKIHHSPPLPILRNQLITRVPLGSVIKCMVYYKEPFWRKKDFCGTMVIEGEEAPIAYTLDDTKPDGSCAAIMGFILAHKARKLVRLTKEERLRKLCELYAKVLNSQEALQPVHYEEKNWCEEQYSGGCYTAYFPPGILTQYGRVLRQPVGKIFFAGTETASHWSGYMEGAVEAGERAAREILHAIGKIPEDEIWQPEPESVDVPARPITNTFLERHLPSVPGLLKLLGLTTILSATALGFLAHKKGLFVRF

[3] = molecular target: T3, Amine oxidase [flavin-containing] A (Homo sapiens, UniProt P21397); assay: Inhibition of human recombinant MAOA by spectrophotometrically
T3 sequence (P21397 whole entry): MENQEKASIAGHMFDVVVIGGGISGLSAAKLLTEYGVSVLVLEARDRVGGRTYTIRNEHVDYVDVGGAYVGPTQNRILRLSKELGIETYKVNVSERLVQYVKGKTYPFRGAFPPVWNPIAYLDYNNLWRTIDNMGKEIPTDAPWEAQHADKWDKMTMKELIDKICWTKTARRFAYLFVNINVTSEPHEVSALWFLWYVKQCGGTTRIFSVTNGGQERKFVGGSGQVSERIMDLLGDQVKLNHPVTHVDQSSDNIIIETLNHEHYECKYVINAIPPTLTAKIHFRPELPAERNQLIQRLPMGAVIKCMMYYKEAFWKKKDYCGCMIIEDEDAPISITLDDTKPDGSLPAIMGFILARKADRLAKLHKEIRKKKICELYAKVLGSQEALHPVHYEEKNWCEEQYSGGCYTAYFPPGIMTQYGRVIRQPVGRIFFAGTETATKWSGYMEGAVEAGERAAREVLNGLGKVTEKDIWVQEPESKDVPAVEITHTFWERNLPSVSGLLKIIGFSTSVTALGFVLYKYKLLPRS
Method in brief: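 Purified human recombinant MAO-A; initial oxidation rates read spectrophotometrically at 30 °C in 50 mM potassium phosphate pH 7.4 with 0.05% Triton X-100. Kynuramine 0.1–0.9 mM at six inhibitor concentrations spanning 10-fold; product followed at 314 nm. Ki taken directly from full kinetic analysis; errors from a single kinetic analysis.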

[4] = molecular target: T4, Amine oxidase [flavin-containing] B (Homo sapiens, UniProt P27338); assay: Inhibition of human recombinant MAOB by spectrophotometrically
T4 sequence (P27338 whole entry): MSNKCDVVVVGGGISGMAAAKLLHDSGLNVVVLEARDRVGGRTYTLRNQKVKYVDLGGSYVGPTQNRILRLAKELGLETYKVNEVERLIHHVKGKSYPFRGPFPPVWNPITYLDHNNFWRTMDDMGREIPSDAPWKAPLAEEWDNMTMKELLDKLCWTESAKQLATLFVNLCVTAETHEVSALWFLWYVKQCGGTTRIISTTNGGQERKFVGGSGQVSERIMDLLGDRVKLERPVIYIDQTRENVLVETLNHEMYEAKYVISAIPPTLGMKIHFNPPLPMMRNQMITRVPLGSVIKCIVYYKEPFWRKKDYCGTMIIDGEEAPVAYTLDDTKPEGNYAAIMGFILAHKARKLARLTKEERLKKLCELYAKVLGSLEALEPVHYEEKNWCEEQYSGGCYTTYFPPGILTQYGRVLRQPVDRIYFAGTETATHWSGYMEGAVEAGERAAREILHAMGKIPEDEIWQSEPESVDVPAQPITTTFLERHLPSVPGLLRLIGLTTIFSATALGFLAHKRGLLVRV
Method in brief: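 Purified human recombinant MAO-B; benzylamine substrate in 50 mM Hepes pH 7.5 with 0.5% (w/v) reduced Triton X-100 at 25 °C. Benzaldehyde formation monitored at 250 nm. Ki from full kinetic determinations (initial velocities at varied inhibitor levels; Lineweaver–Burk analysis).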

Compound	Ratio Ki (Homo sapiens)	Ratio Ki (Rattus norvegicus)	Ki [1] [µM]	Ki [2] [µM]	Ki [3] [µM]	Ki [4] [µM]
CCCCOc1ccc(C2CNC(=O)CS2)cc1 (racemic)	22	318	50.9	0.16	10	0.46
COc1ccc(C2CNCCS2)cc1 (racemic)	–	1.7	6.39	3.85	16.2	> 100
CCCOc1ccc(C2CNC(=O)CS2)cc1 (racemic)	16.7	6	8.68	1.49	40	2.4
CCOc1ccc(C2CNCCS2)cc1 (racemic)	5	1	2.17	2.17	9.6	2.1
COc1ccc(C2CNC(=O)CS2)cc1 (racemic)	–	0.68	9.28	13.6	> 100	> 100
CCCCOc1ccc(C2CNCCS2)cc1 (racemic)	37	52	14.1	0.27	2.5	0.068
c1ccc(COc2ccc(C3CNCCS3)cc2)cc1 (racemic)	> 2600	146	19	0.13	> 100	0.038
CCCOc1ccc(C2CNCCS2)cc1 (racemic)	51	4	3.69	0.98	6.62	0.13
O=C1CSC(c2ccc(OCc3ccccc3)cc2)CN1 (racemic)	> 2000	373	27.5	0.074	> 100	0.048
c1ccc(C2CNCCS2)cc1 (racemic)	–	5	10.6	2.23	> 100	> 100
CCOc1ccc(C2CNC(=O)CS2)cc1 (racemic)	3.5	3.6	12.3	3.4	60	16.9
C[C@H](N)Cc1ccccc1 [DEXTROAMPHETAMINE]	0.05	> 0.12	12.2	> 100	14.4	280
O=C1CSC(c2ccccc2)CN1 (racemic)	–	1	9.19	9.58	> 100	> 100
